Several values for one entry are separate records, joined by “and”; a condition that tells them apart may be missing. Equal values may be shown once.
System: U2OS
Experiment: Multiplex assay against U2OS
Type: toxicity, cell-based
Details: human, number of replicates 2
Summary of the method: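 Phenotypes for tubulin, mitochondrial mass and membrane permeability are expressed as per cents of healthy-nucleus cells. Cells were stained live at seeding with Hoechst33342, BioTracker Green Microtubule Cytoskeleton Dye, MitoTracker Red and Annexin V Alexa Fluor 680, then imaged after compound addition on a CQ1 microscope at 37°C and 5% CO2. Machine-learning gating in CellPathfinder separated Hoechst high-intensity objects from normal cells, divided normal cells by nuclear state (healthy, pyknosed, fragmented) and divided pyknosed cells into mitotic or apoptotic.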

[1] = 12 h, 1 µM, compound concentration 1 uM
[2] = 12 h, 10 µM, compound concentration 10 uM
[3] = 24 h, 1 µM, compound concentration 1 uM
[4] = 24 h, 10 µM, compound concentration 10 uM
[5] = 48 h, 1 µM, compound concentration 1 uM
[6] = 48 h, 10 µM, compound concentration 10 uM

N=C(N)NCCC[C@H](NC(=O)COCC(c1ccccc1)c1ccccc1)C(=O)O.O=C(O)C(F)(F)F
Population Apoptotic (%) [1]: 100% and 45% | Population Healthy Nuclei (%) [1]: 40% and 87% | Population Hoechst High Intensity Objects (%) [1]: 0% | Population Membrane Permeable-Phenotype (%) [1]: 0% and 1% | Population Mitochondria Different-Phenotype (%) [1]: 0% | Population Normal (%) [1]: 100% and 99% | Population Pyknosed Nuclei (%) [1]: 13% and 9% | Population Tubulin-Different-Phenotype (%) [1]: 41% and 86% | Population Apoptotic (%) [2]: 50% and 58% | Population Fragmented Nuclei (%) [2]: 3% | Population Healthy Nuclei (%) [2]: 70% and 88% | Population Hoechst High Intensity Objects (%) [2]: 0% | Population Membrane Permeable-Phenotype (%) [2]: 4% and 1% | Population Mitochondria Different-Phenotype (%) [2]: 4% and 0% | Population Mitotic Cells (%) [2]: 50% and 41% | Population Normal (%) [2]: 100% | Population Tubulin-Different-Phenotype (%) [2]: 71% and 83% | Population Apoptotic (%) [3]: 40% and 51% | Population Healthy Nuclei (%) [3]: 55% and 88% | Population Hoechst High Intensity Objects (%) [3]: 0% | Population Membrane Permeable-Phenotype (%) [3]: 13% and 0% | Population Mitochondria Different-Phenotype (%) [3]: 0% | Population Mitotic Cells (%) [3]: 60% and 48% | Population Normal (%) [3]: 100% | Population Pyknosed Nuclei (%) [3]: 18% and 9% | Population Tubulin-Different-Phenotype (%) [3]: 73% and 87% | Population Apoptotic (%) [4]: 71% and 50% | Population Fragmented Nuclei (%) [4]: 7% and 2% | Population Healthy Nuclei (%) [4]: 73% and 88% | Population Hoechst High Intensity Objects (%) [4]: 0% | Population Membrane Permeable-Phenotype (%) [4]: 3% and 0% | Population Mitochondria Different-Phenotype (%) [4]: 3% and 0% | Population Mitotic Cells (%) [4]: 28% and 50% | Population Normal (%) [4]: 100% | Population Pyknosed Nuclei (%) [4]: 18% and 8% | Population Tubulin-Different-Phenotype (%) [4]: 67% and 85% | Population Apoptotic (%) [5]: 50% and 43% | Population Healthy Nuclei (%) [5]: 63% and 89% | Population Hoechst High Intensity Objects (%) [5]: 0% | Population Membrane Permeable-Phenotype (%) [5]: 11% and 0% | Population Mitochondria Different-Phenotype (%) [5]: 7% and 0% | Population Mitotic Cells (%) [5]: 50% and 56% | Population Normal (%) [5]: 100% | Population Pyknosed Nuclei (%) [5]: 14% and 6% | Population Tubulin-Different-Phenotype (%) [5]: 73% and 85% | Population Apoptotic (%) [6]: 35% and 55% | Population Fragmented Nuclei (%) [6]: 7% and 2% | Population Healthy Nuclei (%) [6]: 70% and 93% | Population Hoechst High Intensity Objects (%) [6]: 0% | Population Membrane Permeable-Phenotype (%) [6]: 2% and 1% | Population Mitochondria Different-Phenotype (%) [6]: 2% and 0% | Population Mitotic Cells (%) [6]: 64% and 44% | Population Normal (%) [6]: 100% and 99% | Population Tubulin-Different-Phenotype (%) [6]: 63% and 95%

CS(=O)(=O)c1ccc(C(=O)Nc2cc(F)cc(COc3ccc(Br)cc3CN3CC[C@H](O)C3)c2)c(Cl)c1.O=CO
Population Healthy Nuclei (%) [1]: 64% and 82% | Population Hoechst High Intensity Objects (%) [1]: 0% | Population Mitotic Cells (%) [1]: 20% and 12% | Population Pyknosed Nuclei (%) [1]: 8% and 13% | Population Healthy Nuclei (%) [2]: 31% and 70% | Population Hoechst High Intensity Objects (%) [2]: 0% | Population Mitotic Cells (%) [2]: 44% and 57% | Population Pyknosed Nuclei (%) [2]: 21% and 25% | Population Healthy Nuclei (%) [3]: 82% and 53% | Population Hoechst High Intensity Objects (%) [3]: 0% | Population Mitotic Cells (%) [3]: 21% and 46% | Population Pyknosed Nuclei (%) [3]: 15% and 20% | Population Healthy Nuclei (%) [4]: 32% and 68% | Population Hoechst High Intensity Objects (%) [4]: 0% | Population Mitotic Cells (%) [4]: 20% and 26% | Population Pyknosed Nuclei (%) [4]: 25% and 28% | Population Healthy Nuclei (%) [5]: 57% and 85% | Population Hoechst High Intensity Objects (%) [5]: 0% | Population Mitotic Cells (%) [5]: 11% and 15% | Population Pyknosed Nuclei (%) [5]: 18% | Population Healthy Nuclei (%) [6]: 19% and 52% | Population Hoechst High Intensity Objects (%) [6]: 0% | Population Mitotic Cells (%) [6]: 12% and 9% | Population Pyknosed Nuclei (%) [6]: 44% and 38%

CN(C)C/C=C/C(=O)Nc1ccc(C(=O)Nc2cccc(Nc3ncc(Cl)c(-c4c[nH]c5ccccc45)n3)c2)cc1
Population Apoptotic (%) [1]: 81% and 93% | Population Fragmented Nuclei (%) [1]: 12% and 3% | Population Healthy Nuclei (%) [1]: 53% and 73% | Population Hoechst High Intensity Objects (%) [1]: 0% | Population Membrane Permeable-Phenotype (%) [1]: 0% and 2% | Population Mitochondria Different-Phenotype (%) [1]: 0% and 4% | Population Mitotic Cells (%) [1]: 18% and 6% | Population Normal (%) [1]: 100% | Population Pyknosed Nuclei (%) [1]: 34% and 22% | Population Tubulin-Different-Phenotype (%) [1]: 64% and 72% | Population Apoptotic (%) [2]: 96% and 89% | Population Fragmented Nuclei (%) [2]: 17% and 9% | Population Healthy Nuclei (%) [2]: 35% and 56% | Population Hoechst High Intensity Objects (%) [2]: 0% | Population Membrane Permeable-Phenotype (%) [2]: 18% and 17% | Population Mitochondria Different-Phenotype (%) [2]: 4% and 11% | Population Mitotic Cells (%) [2]: 3% and 10% | Population Normal (%) [2]: 100% | Population Pyknosed Nuclei (%) [2]: 46% and 34% | Population Tubulin-Different-Phenotype (%) [2]: 40% and 48% | Population Apoptotic (%) [3]: 83% and 94% | Population Fragmented Nuclei (%) [3]: 17% and 9% | Population Healthy Nuclei (%) [3]: 31% and 40% | Population Hoechst High Intensity Objects (%) [3]: 0% and 1% | Population Mitochondria Different-Phenotype (%) [3]: 27% and 12% | Population Normal (%) [3]: 100% and 98% | Population Pyknosed Nuclei (%) [3]: 51% and 50% | Population Tubulin-Different-Phenotype (%) [3]: 100% and 77% | Population Apoptotic (%) [4]: 92% and 98% | Population Fragmented Nuclei (%) [4]: 21% and 11% | Population Healthy Nuclei (%) [4]: 18% and 31% | Population Hoechst High Intensity Objects (%) [4]: 0% and 1% | Population Membrane Permeable-Phenotype (%) [4]: 46% and 27% | Population Mitochondria Different-Phenotype (%) [4]: 23% and 31% | Population Mitotic Cells (%) [4]: 7% and 1% | Population Normal (%) [4]: 100% and 98% | Population Pyknosed Nuclei (%) [4]: 59% and 57% | Population Tubulin-Different-Phenotype (%) [4]: 61% and 54% | Population Apoptotic (%) [5]: 84% and 96% | Population Fragmented Nuclei (%) [5]: 17% and 10% | Population Healthy Nuclei (%) [5]: 14% and 18% | Population Hoechst High Intensity Objects (%) [5]: 0% and 2% | Population Membrane Permeable-Phenotype (%) [5]: 50% and 44% | Population Mitochondria Different-Phenotype (%) [5]: 50% and 48% | Population Normal (%) [5]: 100% and 97% | Population Pyknosed Nuclei (%) [5]: 67% and 70% | Population Tubulin-Different-Phenotype (%) [5]: 100% and 88% | Population Apoptotic (%) [6]: 99% and 95% | Population Fragmented Nuclei (%) [6]: 7% and 19% | Population Hoechst High Intensity Objects (%) [6]: 3% and 0% | Population Mitochondria Different-Phenotype (%) [6]: 67% and 100% | Population Mitotic Cells (%) [6]: 0% and 4% | Population Normal (%) [6]: 96% and 100% | Population Pyknosed Nuclei (%) [6]: 79% and 78% | Population Tubulin-Different-Phenotype (%) [6]: 89% and 100%

Source: ChEMBL document CHEMBL5303300, “EUbOPEN Chemogenomics Library - Multiplex” (2023)
